Laboratory results reported in ChEMBL document CHEMBL1641444, “Synthesis and evaluation of 6-[1-(2-[(18)F]fluoro-3-pyridyl)-5-methyl-1H-1,2,3-triazol-4-yl]quinoline for positron emission tomography imaging of the metabotropic glutamate receptor type 1 in brain” (Bioorg Med Chem, 2011).

Experiments:
Cerebral cortex [1] = assay: Biodistribution in cerebral cortex of Sprague-Dawley rat at 17 MBq, iv after 5 mins by dissection method; assay type: ADME, organism-based; conditions: in vivo
Procedure, shortened: (§1)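 The [18F]ligand was given to rats as a saline solution (average 17 MBq, about 0.11 nmol) via the tail vein. Three rats per time point were killed by cervical dislocation at 5, 15 and 30 min. Dissected tissues were gamma-counted with decay correction, and results are expressed as % injected dose per gram of wet tissue.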

Cerebral cortex [2] = assay: Biodistribution in cerebral cortex of Sprague-Dawley rat at 17 MBq, iv after 30 mins by dissection method; assay type: ADME, organism-based; conditions: in vivo, 0.5 h; procedure, shortened: as §1
Lung = assay: Biodistribution in lung of Sprague-Dawley rat at 17 MBq, iv after 30 mins by dissection method; assay type: ADME, organism-based; conditions: in vivo, 0.5 h
Procedure, shortened: (§2)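 [¹⁸F]7a in saline (average 17 MBq/200 µL, 0.11 nmol) was given by tail vein. Rats were killed by cervical dislocation at 5, 15 or 30 min, with three rats per time point. Tissue radioactivity was measured by gamma counting, decay-corrected and expressed as %ID per gram of wet tissue.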

[3] = Octanol-sodium phosphate buffer partition coefficient, log D of the compound at pH 7.4; assay type: physicochemical
Procedure, shortened: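 [¹⁸F]7a (radiochemical purity 100%, about 150,000 cpm) was mixed with n-octanol (3.0 g) and 0.1 M sodium phosphate buffer pH 7.40 (3.0 g). The mix was vortexed for 3 min at room temperature, then centrifuged at 3500 rpm for 5 min. Assays were run in triplicate.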

Pancreas [4] = assay: Biodistribution in pancreas of Sprague-Dawley rat at 17 MBq, iv after 5 mins by dissection method; assay type: ADME, organism-based; conditions: in vivo; procedure, shortened: as §2
Hippocampus [5] = assay: Biodistribution in hippocampus of Sprague-Dawley rat at 17 MBq, iv after 30 mins by dissection method; assay type: ADME, organism-based; conditions: in vivo, 0.5 h; procedure, shortened: as §1
Striatum [6] = assay: Biodistribution in striatum of Sprague-Dawley rat at 17 MBq, iv after 30 mins by dissection method; assay type: ADME, organism-based; conditions: in vivo, 0.5 h; procedure, shortened: as §2
Spleen [7] = assay: Biodistribution in spleen of Sprague-Dawley rat at 17 MBq, iv after 5 mins by dissection method; assay type: ADME, organism-based; conditions: in vivo; procedure, shortened: as §2
[8] = Biodistribution in pons-medulla of Sprague-Dawley rat at 17 MBq, iv after 5 mins by dissection method; assay type: ADME, organism-based; conditions: in vivo; procedure, shortened: as §2
Hippocampus [9] = assay: Biodistribution in hippocampus of Sprague-Dawley rat at 17 MBq, iv after 15 mins by dissection method; assay type: ADME, organism-based; conditions: in vivo, 0.25 h; procedure, shortened: as §1
Striatum [10] = assay: Biodistribution in striatum of Sprague-Dawley rat at 17 MBq, iv after 5 mins by dissection method; assay type: ADME, organism-based; conditions: in vivo; procedure, shortened: as §2
Kidney [11] = assay: Biodistribution in kidney of Sprague-Dawley rat at 17 MBq, iv after 30 mins by dissection method; assay type: ADME, organism-based; conditions: in vivo, 0.5 h; procedure, shortened: as §1
Kidney [12] = assay: Biodistribution in kidney of Sprague-Dawley rat at 17 MBq, iv after 5 mins by dissection method; assay type: ADME, organism-based; conditions: in vivo; procedure, shortened: as §1
Cerebral cortex [13] = assay: Biodistribution in cerebral cortex of Sprague-Dawley rat at 17 MBq, iv after 15 mins by dissection method; assay type: ADME, organism-based; conditions: in vivo, 0.25 h; procedure, shortened: as §1
[14] = Biodistribution in small intestine of Sprague-Dawley rat at 17 MBq, iv after 5 mins by dissection method; assay type: ADME, organism-based; conditions: in vivo; procedure, shortened: as §2
Thalamus = assay: Biodistribution in thalamus of Sprague-Dawley rat at 17 MBq, iv after 15 mins by dissection method; assay type: ADME, organism-based; conditions: in vivo, 0.25 h; procedure, shortened: as §2
Heart [15] = assay: Biodistribution in heart of Sprague-Dawley rat at 17 MBq, iv after 30 mins by dissection method; assay type: ADME, organism-based; conditions: in vivo, 0.5 h; procedure, shortened: as §1
[16] = tested on: Cerebellum (Mus musculus); assay: Metabolic stability in cerebellum of mouse assessed as reduction of parent compound level at 3.7 MBq, iv after 15 mins by HPLC analysis; parameters: scale not given: the % may be the effect or the level left; conditions: in vivo, 0.25 h
[17] = Metabolic stability in plasma of ddy mouse assessed as reduction of parent compound level at 3.7 MBq, iv after 30 mins by HPLC analysis; parameters: scale not given: the % may be the effect or the level left; conditions: 0.5 h
Heart [18] = assay: Biodistribution in heart of Sprague-Dawley rat at 17 MBq, iv after 5 mins by dissection method; assay type: ADME, organism-based; conditions: in vivo; procedure, shortened: as §1
Spleen [19] = assay: Biodistribution in spleen of Sprague-Dawley rat at 17 MBq, iv after 15 mins by dissection method; assay type: ADME, organism-based; conditions: in vivo, 0.25 h; procedure, shortened: as §2
Kidney [20] = assay: Biodistribution in kidney of Sprague-Dawley rat at 17 MBq, iv after 15 mins by dissection method; assay type: ADME, organism-based; conditions: in vivo, 0.25 h; procedure, shortened: as §1
Pancreas [21] = assay: Biodistribution in pancreas of Sprague-Dawley rat at 17 MBq, iv after 30 mins by dissection method; assay type: ADME, organism-based; conditions: in vivo, 0.5 h; procedure, shortened: as §2
Muscle tissue = assay: Biodistribution in muscle of Sprague-Dawley rat at 17 MBq, iv after 15 mins by dissection method; assay type: ADME, organism-based; conditions: in vivo, 0.25 h; procedure, shortened: as §2
[22] = Biodistribution in olfactory bulb of Sprague-Dawley rat at 17 MBq, iv after 5 mins by dissection method; assay type: ADME, organism-based; conditions: in vivo; procedure, shortened: as §2
[23] = Biodistribution in olfactory bulb of Sprague-Dawley rat at 17 MBq, iv after 30 mins by dissection method; assay type: ADME, organism-based; conditions: in vivo, 0.5 h; procedure, shortened: as §2

Cc1c(-c2ccc3ncccc3c2)nnn1-c1cccnc1[18F]
Drug uptake (Cerebral cortex [1]): 0.44 % ID/g
Drug uptake (Cerebral cortex [2]): 0.09 % ID/g
Drug uptake (Lung): 0.17 % ID/g
logD [3]: 2.53
Drug uptake (Pancreas [4]): 0.75 % ID/g
Drug uptake (Hippocampus [5]): 0.09 % ID/g
Drug uptake (Striatum [6]): 0.11 % ID/g
Drug uptake (Spleen [7]): 0.43 % ID/g
Drug uptake [8]: 0.47 % ID/g
Drug uptake (Hippocampus [9]): 0.22 % ID/g
Drug uptake (Striatum [10]): 0.54 % ID/g
Drug uptake (Kidney [11]): 0.39 % ID/g
Drug uptake (Kidney [12]): 0.76 % ID/g
Drug uptake (Cerebral cortex [13]): 0.2 % ID/g
Drug uptake [14]: 3.06 % ID/g
Drug uptake (Thalamus): 0.29 % ID/g
Drug uptake (Heart [15]): 0.16 % ID/g
Stability [16]: 91%
Stability [17]: 4%
Drug uptake (Heart [18]): 0.47 % ID/g
Drug uptake (Spleen [19]): 0.25 % ID/g
Drug uptake (Kidney [20]): 0.57 % ID/g
Drug uptake (Pancreas [21]): 0.21 % ID/g
Drug uptake (Muscle tissue): 0.14 % ID/g
Drug uptake [22]: 0.52 % ID/g
Drug uptake [23]: 0.1 % ID/g
